Source: PubChem BioAssay
PLCb3 inh: inhibitors of human phospholipase C beta3; Q01970; Purified PLC-beta3, fluorogenic substrate, fluorescence; inhibition, % at 12.2 µM; 370,000 tested, 0.18% active; AID 720704; in the data active = inhibition above about 11%;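 also: 0% = median of compound wells on plate and 100% = full blocker control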
ARFGAP1 inhibitor: rat ARFGAP1 inhibition. inhibition, % at 16.5 µM. 360,000 tested, 0.26% active. Arfgap1-stimulated ARF1 GTP hydrolysis, GDP FP detection. Q62848;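 active = inhibition above a per-plate limit, mean inhibition of low control wells plus 3 SD, cut at about 25% in these data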;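 also: 0% = DMSO wells with enzyme and 100% = wells lacking Arfgap1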
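Material – truncated rat Arfgap1 GAP domain · Buffer or medium – HEPES-based buffer, pH 7.5 · Reagent – human ARF1(Δ1-17)-GTP substrate · Dosing – 16.5 µM single point, 1.26% DMSO · Schedule – GTP hydrolysis reaction 2 h at 25 °C · Technique – GDP detection by fluorescence polarization · Benchmarks – No-Arfgap1 wells (100%) versus DMSO full-reaction wells (0%) · Repeats – single replicate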
ASAP1 GAP inh: inhibitors of human ASAP1 ArfGAP activity; Q9ULH1; ASAP1-stimulated ARF1 GTP hydrolysis, GDP FP detection; inhibition, % at 16.5 µM; 360,000 tested, 0.19% active; in the data active = inhibition above about 25%;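 also: 0% = vehicle with enzyme and substrate and 100% = no enzyme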
PLC-gamma1 inh: blocks human PLC-gamma1 enzyme activity. P19174. purified PLC-gamma1, fluorogenic substrate, fluorescence. 370,000 tested, 0.84% active. inhibition, % at 12.2 µM
HGIII-sPLA2 inh: Blocks human group III sPLA2 activity; inhibition, % at 12.2 µM; AID 743126; Q9NZ20; QFRET BODIPY PC-A2 liposome hydrolysis, fluorescence; 370,000 tested, 0.56% active;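 active = inhibition above mean plus 3 SD of compounds lying within the high and low control bounds, cut at about 19% in these data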;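 also: 0% = median of test compound wells and 100% = no enzyme DMSO wells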
PLCg1 ctr: inhibits human PLC-gamma1 in PLC-beta3 counter-screen; shares compounds with PLC-gamma1 inh; purified PLC-gamma1, fluorogenic substrate, fluorescence; inhibition, % at 12.3 µM; 3,300 tested, 3.1% active; AID 743258
PLCbeta3 conf: confirmation of human PLC-beta3 inhibitors. shares compounds with PLC-gamma1 inh. purified PLC-beta3, fluorogenic substrate fluorescence. inhibition, % at 12.3 µM. AID 743261. 3,300 tested, 1% active; in the data active = inhibition above about 11%
sPLA2 confirm: human GIII-sPLA2 inhibition, confirmation; shares compounds with HGIII-sPLA2 inh; recombinant hGIII-sPLA2, BODIPY PC-A2 QFRET fluorescence; inhibition, % at 12.2 µM; 2,000 tested, 34% active; AID 743280;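 active = mean inhibition across triplicates above the hit cutoff set in the earlier primary screen, cut at about 19% in these data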;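 also: 0% = enzyme with DMSO and 100% = DMSO wells lacking enzyme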
535nm interf: optically interferes with 535nm fluorescence in sPLA2 counter-screen | shares compounds with HGIII-sPLA2 inh | BODIPY FL product fluorescence interference, QFRET | inhibition, % at 12.2 µM | 2,000 tested, 8.5% active | AID 743282;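 active = average inhibition above the solvent-only control mean plus 3 SD, cut at about 6% in these data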;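 also: 0% = DMSO with substrate plus product and 100% = DMSO with substrate alone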
* = called active by the depositor; ! = not confirmed by another sample. Sampled rows, rich in hits. Any-hit rate of the full collection: about 1.9%. Rule as the data show it, unless noted: active = inhibition above about 9.5%; inactive = the rest.

`NNCc1ccccc1` gave PLCb3 inh -3, ARFGAP1 inhibitor 13, ASAP1 GAP inh -4, PLC-gamma1 inh 1, HGIII-sPLA2 inh 20*!, sPLA2 confirm -1 and 535nm interf -4.
Screening O=P(O)(O)C12CC3CC(CC(C3)C1)C2 returned PLCb3 inh 9, ARFGAP1 inhibitor -1, ASAP1 GAP inh 6, PLC-gamma1 inh 13*, HGIII-sPLA2 inh -2, PLCg1 ctr -4 and PLCbeta3 conf -1.
For Brc1ccc2c(c1)-n1nncc1CNC2 the results were PLCb3 inh 3, ARFGAP1 inhibitor 4, ASAP1 GAP inh 2, PLC-gamma1 inh 3 and HGIII-sPLA2 inh 5.
NC(=O)OCCCc1ccccc1 was read as PLCb3 inh 0, ARFGAP1 inhibitor 2, ASAP1 GAP inh -5, PLC-gamma1 inh 11*, HGIII-sPLA2 inh 11, PLCg1 ctr -7 and PLCbeta3 conf -2.
For C/C(=N\N1CCN(C)CC1)c1c(O)[nH]c(=O)[nH]c1=O the results were PLCb3 inh -3, ARFGAP1 inhibitor 17, ASAP1 GAP inh -1, PLC-gamma1 inh 5, HGIII-sPLA2 inh 20*, sPLA2 confirm 0 and 535nm interf -6.
`O=C(NCCN1CCC2(CC1)C(=O)NCN2c1ccccc1)c1ccc(F)cc1` gave PLCb3 inh 1, ARFGAP1 inhibitor -16, ASAP1 GAP inh -12, PLC-gamma1 inh 2 and HGIII-sPLA2 inh 9.
Screening Nc1ccc(Cl)cc1 returned PLCb3 inh -1, ARFGAP1 inhibitor 13, ASAP1 GAP inh 6, PLC-gamma1 inh 0 and HGIII-sPLA2 inh 5.
Screening CC(C)(C)NC(=O)C1CN=C(c2ccccc2)c2cc(Cl)ccc2N1C(=O)C1CCC1 (centres undefined) returned PLCb3 inh -3, PLC-gamma1 inh -5 and HGIII-sPLA2 inh -2.
Screening CCOC(=O)CC[C@@H]1CC[C@]2(CCCN(Cc3cccnc3)C2)O1 returned PLCb3 inh 0, PLC-gamma1 inh 0 and HGIII-sPLA2 inh 8.
For CN(C)c1ccccc1 the results were PLCb3 inh 2, ARFGAP1 inhibitor 0, ASAP1 GAP inh 10, PLC-gamma1 inh 2 and HGIII-sPLA2 inh -8.
CSCCC(c1nnnn1C1CCCC1)N1CCC(n2c(=O)[nH]c3ccccc32)CC1 (centres undefined) was read as PLCb3 inh -1, ARFGAP1 inhibitor 13, ASAP1 GAP inh 11, PLC-gamma1 inh 10*, HGIII-sPLA2 inh -8, PLCg1 ctr -2 and PLCbeta3 conf 3.
C=C1C(=O)C(C)=C2C(=O)N3Cc4[nH]c5ccccc5c4CC3(C(=O)OC)C12 (centres undefined) was read as PLCb3 inh -6, PLC-gamma1 inh -2 and HGIII-sPLA2 inh 11.
For COc1ccccc1CCNC1CCCC(C)C1 (centres undefined) the results were PLCb3 inh 2, ARFGAP1 inhibitor -1, ASAP1 GAP inh 5, PLC-gamma1 inh 0, HGIII-sPLA2 inh 23*, sPLA2 confirm 0 and 535nm interf -17.
For CN1c2ccc(Br)cc2[C@@H]2NCC[C@@H]2[C@@H]1CO the results were PLCb3 inh -19, PLC-gamma1 inh -16 and HGIII-sPLA2 inh 3.
`O=C(CN1C(=O)[C@@H](Cc2ccc(O)cc2)N=C(c2ccccc2)c2ccccc21)NC1CCCCC1` gave PLCb3 inh 2, PLC-gamma1 inh 3 and HGIII-sPLA2 inh -25.
Screening CCCCn1c(=O)c(C(=O)Nc2ncccc2C)c(O)c2ccccc21 returned PLCb3 inh -35, ARFGAP1 inhibitor 7, ASAP1 GAP inh 0, PLC-gamma1 inh -26, HGIII-sPLA2 inh 20*, sPLA2 confirm -8 and 535nm interf -17.
`O=C1NC(=O)C(Sc2ccccc2[N+](=O)[O-])C(=O)N1` gave PLCb3 inh -53, ARFGAP1 inhibitor 22, ASAP1 GAP inh 42*, PLC-gamma1 inh -33 and HGIII-sPLA2 inh 3.
For O=[N+]([O-])c1ccccc1Cl the results were PLCb3 inh 5, ARFGAP1 inhibitor 1, ASAP1 GAP inh 0, PLC-gamma1 inh -2 and HGIII-sPLA2 inh -1.
Screening O=c1[nH]c(O)c(/C=C2/C=CC(c3cc(Cl)ccc3Cl)=N2)c(=O)[nH]1 returned PLCb3 inh -7, ARFGAP1 inhibitor -7, ASAP1 GAP inh 1, PLC-gamma1 inh -1, HGIII-sPLA2 inh 20*, sPLA2 confirm 17 and 535nm interf 2.
Screening CC(Cc1ccccc1)NC(=O)Cc1ccc([N+](=O)[O-])cc1 (centres undefined) returned PLCb3 inh 0, ARFGAP1 inhibitor -3, ASAP1 GAP inh 1, PLC-gamma1 inh 9.8* and HGIII-sPLA2 inh 2.
Screening C=Cn1ccnc1P(=S)(c1nccn1C=C)c1nccn1C=C returned PLCb3 inh 2, ARFGAP1 inhibitor 19, ASAP1 GAP inh 1, PLC-gamma1 inh 3 and HGIII-sPLA2 inh -1.
Screening CC(c1ccccc1)n1cncc1C(=O)O (centres undefined) returned PLCb3 inh 6, ARFGAP1 inhibitor -6, ASAP1 GAP inh 14, PLC-gamma1 inh 11*, HGIII-sPLA2 inh 14, PLCg1 ctr -6 and PLCbeta3 conf -5.
COc1ccc(/C=C/C(=O)NC(=S)N2C[C@H]3C[C@H](C2)c2cccc(=O)n2C3)cc1 was read as PLCb3 inh 5, ARFGAP1 inhibitor -10, ASAP1 GAP inh -2, PLC-gamma1 inh 3 and HGIII-sPLA2 inh 9.
NP(=O)(OCCCc1ccccc1)Oc1ccccc1 (centres undefined) was read as PLCb3 inh 7, ARFGAP1 inhibitor -5, ASAP1 GAP inh -8, PLC-gamma1 inh 6 and HGIII-sPLA2 inh 4.
For O=C(Nc1ccc(Cl)c(Cl)c1)c1ccco1 the results were PLCb3 inh -3, ARFGAP1 inhibitor 17, ASAP1 GAP inh 16, PLC-gamma1 inh 2 and HGIII-sPLA2 inh 4.
Cc1cccc(N=Nc2ccc(N(C)C)cc2)c1 was read as PLCb3 inh 2, ARFGAP1 inhibitor -9, ASAP1 GAP inh 3, PLC-gamma1 inh 5, HGIII-sPLA2 inh 20*, sPLA2 confirm 27* and 535nm interf 4.
For CC(NC(=O)OCc1ccccc1)[P+](=O)O (centres undefined) the results were PLCb3 inh 6, PLC-gamma1 inh 0 and HGIII-sPLA2 inh 1.
